# Data: ChEMBL document CHEMBL1132814, “N-1 substituted pyrimidin-4-ones: novel, orally active inhibitors of lipoprotein-associated phospholipase A2” (Bioorg Med Chem Lett, 2000)
# pIC50: −log10 of the molar value.
# Molecular target: T1, Platelet-activating factor acetylhydrolase (Homo sapiens) (UniProt Q13093)
# T1 sequence (whole entry): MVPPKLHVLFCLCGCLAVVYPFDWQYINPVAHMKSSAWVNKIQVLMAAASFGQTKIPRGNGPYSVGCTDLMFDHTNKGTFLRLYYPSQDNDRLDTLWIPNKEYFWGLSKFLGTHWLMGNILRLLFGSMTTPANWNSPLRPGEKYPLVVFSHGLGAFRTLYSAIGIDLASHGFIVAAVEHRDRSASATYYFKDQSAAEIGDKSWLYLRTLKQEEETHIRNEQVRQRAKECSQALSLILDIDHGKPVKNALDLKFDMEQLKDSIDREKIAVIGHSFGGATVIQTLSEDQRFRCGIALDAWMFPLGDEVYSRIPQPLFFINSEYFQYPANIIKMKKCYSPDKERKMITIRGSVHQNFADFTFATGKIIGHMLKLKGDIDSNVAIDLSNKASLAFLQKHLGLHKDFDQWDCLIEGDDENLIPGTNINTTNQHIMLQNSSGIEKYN
# Assay: Inhibition of Lipoprotein associated phospholipase A2 in human plasma at 100 nM
# Type: cell-free
# Method in brief: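 Whole plasma (human, or WHHL rabbit) mixed with compound in DMSO at a single concentration and preincubated 10 min at 37 °C before enzyme assay. Reaction ran 60 s in human plasma and 15 s in rabbit plasma, then stopped with CHCl3/MeOH (2:1). Released [3H]acetate was read by scintillation counting of the aqueous layer after chloroform extraction.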
row,Compound,inhibition
1,O=c1nc(SCc2ccc(F)cc2)n(CCc2ccccc2)cc1Cc1cncnc1,27%
2,Cn1cc(Cc2cncnc2)c(=O)nc1SCc1ccc(F)cc1,28%
3,O=c1nc(SCc2ccc(F)cc2)n(Cc2ccco2)cc1Cc1cncnc1,26%

# Molecular target: T2, Platelet-activating factor acetylhydrolase (Homo sapiens, UniProt Q13093)
# T2 sequence (Q13093 whole entry): T1 sequence (whole entry)
# Assay: Inhibition of isolated human lipoprotein associated phospholipase A2
row,Compound,pIC50
1,CCCCCCCCCCCCCCCCCCNC(=O)CCCn1cc(Cc2cncnc2)c(=O)nc1SCc1ccc(F)cc1,8.40
2,Cn1cc(Cc2cncnc2)c(=O)nc1SCc1ccccc1,6.18
3,O=c1nc(SCc2ccc(F)cc2)n(CCc2ccccc2)cc1Cc1cncnc1,6.70
4,Cn1cc(Cc2cncnc2)c(=O)nc1SCc1ccc(F)cc1,6.55
5,O=c1nc(SCc2ccc(F)cc2)n(CCc2cccs2)cc1Cc1cncnc1,6.60
6,O=C(CCCCCCCSc1nc(=O)c(Cc2cncnc2)cn1Cc1cccs1)c1ccc(Cl)cc1,7.96
7,CCCCCCCCNC(=O)Cn1cc(Cc2cncnc2)c(=O)nc1SCc1ccc(F)cc1,8.15
8,CCCCCCCCCCCn1cc(Cc2cncnc2)c(=O)nc1SCc1ccc(F)cc1,7.72
9,CCCCCCCCC=CCCCCCCCCNC(=O)CCCn1cc(Cc2cncnc2)c(=O)nc1SCc1ccc(F)cc1,9.40
10,CCCCCCCNC(=O)NCCn1cc(Cc2cncnc2)c(=O)nc1SCc1ccc(F)cc1,7.15
11,O=c1nc(SCc2ccccc2)n(Cc2cccs2)cc1Cc1cncnc1,6.68
12,COCCn1cc(Cc2cncnc2)c(=O)nc1SCCCCCCCC(=O)c1ccc(Cl)cc1,6.96
13,CCCCCCCN(C)C(=O)CCCn1cc(Cc2cncnc2)c(=O)nc1SCc1ccc(F)cc1,8.52
14,O=C(CCCCCCCSc1nc(=O)c(Cc2cncnc2)cn1CCc1ccccc1)c1ccc(Cl)cc1,7.47
15,O=c1nc(SCc2ccc(F)cc2)n(CCCCCCCCCc2ccccc2)cc1Cc1cncnc1,7.60
16,O=c1nc(SCc2ccccc2F)n(Cc2ccco2)cc1Cc1cncnc1,6.35
17,CCCCCCCC/C=C/CCCCCCCCNC(=O)Cn1cc(Cc2cncnc2)c(=O)nc1SCc1ccc(F)cc1,8.70
18,O=c1nc(SCc2ccccc2)n(CCCc2ccccc2)cc1Cc1cncnc1,6.52
19,CCCCNC(=O)CCCCCn1cc(Cc2cncnc2)c(=O)nc1SCc1ccc(F)cc1,6.59
20,O=c1nc(SCc2ccc(F)cc2)n(Cc2ccco2)cc1Cc1cncnc1,6.52
21,O=c1nc(SCc2ccccc2)n(Cc2ccccc2)cc1Cc1cncnc1,6.35

row,Compound,pIC50
1,O=c1nc(SCc2ccc(Cl)cc2)n(Cc2ccco2)cc1Cc1cncnc1,5.85
2,O=c1nc(SCc2cccc(Cl)c2)n(Cc2ccco2)cc1Cc1cncnc1,6.02
3,CCn1cc(Cc2cncnc2)c(=O)nc1SCCCCCCCC(=O)c1ccc(Cl)cc1,7.41
4,O=c1nc(SCc2ccc(F)c(F)c2)n(Cc2ccco2)cc1Cc1cncnc1,6.63
5,O=C(Cn1cc(Cc2cncnc2)c(=O)nc1SCc1ccc(F)cc1)NCCCCCCc1ccc(F)cc1,8.70
6,O=c1nc(SCc2ccccc2)n(CCc2cccs2)cc1Cc1cncnc1,6.46
7,CCCCCCc1ccc(CCn2cc(Cc3cncnc3)c(=O)nc2SCc2ccc(F)cc2)cc1,7.92
8,O=C(CCCCCCCSc1nc(=O)c(Cc2cncnc2)cn1Cc1ccco1)c1ccc(Cl)cc1,7.80
9,O=c1nc(SCc2ccc(F)c(F)c2)n(CCc2ccccc2)cc1Cc1cncnc1,6.96
10,CCCCCCCCC=CCCCCCCCCNC(=O)Cn1cc(Cc2cncnc2)c(=O)nc1SCc1ccc(F)cc1,9.00
11,O=c1nc(SCc2cccc(F)c2)n(Cc2ccco2)cc1Cc1cncnc1,6.60
12,O=c1nc(SCc2ccccc2)n(CCc2ccccc2)cc1Cc1cncnc1,6.68
13,O=C(CCCCCCCSc1nc(=O)c(Cc2cncnc2)cn1CCCc1ccccc1)c1ccc(Cl)cc1,7.05
14,CCCCCCCCCCNC(=O)CCCn1cc(Cc2cncnc2)c(=O)nc1SCc1ccc(F)cc1,10.00
15,CCCCCCCCN(C)C(=O)Cn1cc(Cc2cncnc2)c(=O)nc1SCc1ccc(F)cc1,7.82
16,COCCn1cc(Cc2cncnc2)c(=O)nc1SCc1ccccc1,5.92
17,CCCCCCCC(=O)NCCn1cc(Cc2cncnc2)c(=O)nc1SCc1ccc(F)cc1,6.85
18,O=C(CCCCCCCSc1nc(=O)c(Cc2cncnc2)cn1Cc1ccccc1)c1ccc(Cl)cc1,7.44
19,CCCCCCCC/C=C/CCCCCCCCNC(=O)CCCn1cc(Cc2cncnc2)c(=O)nc1SCc1ccc(F)cc1,9.15
20,Cn1cc(Cc2cncnc2)c(=O)nc1SCCCCCCCC(=O)c1ccc(Cl)cc1,7.72
21,CCCCCCCNC(=O)Cn1cc(Cc2cncnc2)c(=O)nc1SCc1ccc(F)cc1,7.72
